In ChEMBL document CHEMBL2311271 (Eur J Med Chem, 2013):

Columns and labels:
Assay type in all cases: functional, cell-based
MCF7 = assay: Cytotoxicity against human MCF7 cells by MTT assay
Method in brief: (§1)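 Cells grown in RPMI-1640 with 10% fetal calf serum plus penicillin and streptomycin, 37 °C, 5% CO₂. Compounds in DMSO, final ≤2% (v/v), tested in 96-well cultures with MTT staining. IC₅₀ = concentration cutting optical density 50% versus untreated cells; three replicate wells per point; mean of three independent determinations.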

HepG2 = assay: Cytotoxicity against human HepG2 cells by MTT assay; method in brief: as §1
Bel-7402 = assay: Cytotoxicity against human Bel7402 cells by MTT assay; method in brief: as §1
BGC-823 = assay: Cytotoxicity against human BGC823 cells by MTT assay; method in brief: as §1
HeLa = assay: Cytotoxicity against human HeLa cells by MTT assay; method in brief: as §1
KB = assay: Cytotoxicity against human KB cells by MTT assay; method in brief: as §1
U-251 = assay: Cytotoxicity against human U251 cells by MTT assay; method in brief: as §1
[1] = Cytotoxicity against human Blu-87 cells by MTT assay; method in brief: as §1
769-P = assay: Cytotoxicity against human 769-P cells by MTT assay; method in brief: as §1
SCaBER = assay: Cytotoxicity against human SCaBER cells by MTT assay; method in brief: as §1
HT-29 = assay: Cytotoxicity against human HT-29 cells by MTT assay; method in brief: as §1
786-0 = assay: Cytotoxicity against human 786-0 cells by MTT assay; method in brief: as §1
A-375 = assay: Cytotoxicity against human A375 cells by MTT assay; method in brief: as §1
A549 = assay: Cytotoxicity against human A549 cells by MTT assay; method in brief: as §1
OS-RC-2 = assay: Cytotoxicity against human OS-RC2 cells by MTT assay; method in brief: as §1
CWR22R = assay: Cytotoxicity against human 22Rv1 cells by MTT assay; method in brief: as §1

Compound	IC50 (MCF7) [µM]	IC50 (HepG2) [µM]	IC50 (Bel-7402) [µM]	IC50 (BGC-823) [µM]	IC50 (HeLa) [µM]	IC50 (KB) [µM]	IC50 (U-251) [µM]	IC50 [1] [µM]	IC50 (769-P) [µM]	IC50 (SCaBER) [µM]	IC50 (HT-29) [µM]	IC50 (786-0) [µM]	IC50 (A-375) [µM]	IC50 (A549) [µM]	IC50 (OS-RC-2) [µM]	IC50 (CWR22R) [µM]
Cc1nccc2c3ccc(OCCCc4ccccc4)cc3n(CC(C)C)c12	19.5	27.7	> 100	18.5	27.6											
CCCCOc1ccc2c3ccnc(C)c3n(CCCc3ccccc3)c2c1	68.9	12.4	34.8	14	88.7											
Cc1nccc2c3ccc(OCC(C)C)cc3n(CCCc3ccccc3)c12	> 100	12.9	39.3	23	> 100											
CC(C)=CCOc1ccc2c3ccnc(C)c3n(CCCc3ccccc3)c2c1	> 100	21.1	24.7	32.3	> 100											
Cc1nccc2c3ccc(OCCCc4ccccc4)cc3n(CCCc3ccccc3)c12	> 100	16.7	> 100	19.8	> 100											
CCCCOc1ccc2c3cc[n+](Cc4ccccc4)c(C)c3n(CC)c2c1	5.9	10	2.9	10.9	2.4	< 1.7	14.2	22.9	4.6	21.8	6.4	7.8	6.9	13	8.8	
CCn1c2cc(OCc3ccccc3)ccc2c2cc[n+](Cc3ccccc3)c(C)c21	67.6	49.9	3.6	66.1	56.3	8.7	16.2	22.1	8.9	46.3	10.9	15.4	12.3	19.6	15.9	
CCCCn1c2cc(OCC(C)C)ccc2c2cc[n+](Cc3ccccc3)c(C)c21	10.4	4.2	2.7	4.6	3.9	2	12.1	12.3	4.6	18.2	3.1	2.5	4.2	3.8	3.2	6.7
CCCCn1c2cc(OCc3ccccc3)ccc2c2cc[n+](Cc3ccccc3)c(C)c21	15.7	2.7	3.6	21.4	2.2	4	5.5	4.6	20	8.5	3.7	< 1.5	4	4.4	3.6	2.1
CCCCCCCCCCOc1ccc2c3cc[n+](Cc4ccccc4)c(C)c3n(CC(C)C)c2c1	1.8	2.4	5.8	2	1.6	< 1.5	1.5	3.2	< 1.5	7.8	1.7	1.9	< 1.5	< 1.5	4	< 1.5
Cc1c2c(cc[n+]1Cc1ccccc1)c1ccc(OCCCc3ccccc3)cc1n2CC(C)C	9.2	4	1.3	2.5	1.4	< 1.5	2.5	3.8	3.7	3.6	4.9	2.3	< 1.5	< 1.5	3.5	2.8
CCCCOc1ccc2c3cc[n+](Cc4ccccc4)c(C)c3n(CCCc3ccccc3)c2c1	3.8	4.1	2.5	4.1	3.9	< 1.5	3.7	4.4	2.9	4.7	3.4	2.6	1.5	< 1.5	6.8	3.4
CCn1c2cc(OC(C)C)ccc2c2ccnc(C)c21	> 100	52.6	43.6	59.7	27.6											
CCCCOc1ccc2c3ccnc(C)c3n(CC)c2c1	18.5	16.3	52.9	15.6	29.2											
CCCCCCCCCCOc1ccc2c3ccnc(C)c3n(CC)c2c1	45.9	14.1	> 100	15.2	> 100											
CCn1c2cc(OCc3c(F)c(F)c(F)c(F)c3F)ccc2c2ccnc(C)c21	> 100	> 100	> 100	> 100	> 100											
